Assay results from ChEMBL document CHEMBL1158389, “Highly twisted adamantyl arotinoids: synthesis, antiproliferative effects and RXR transactivation profiles” (Eur J Med Chem, 2009).
Active and inactive are the calls of the source. The calls are words filed in the database; no cut-off is given here.

Key:
PC-3 = test: Antiproliferative activity against human PC3 cells at 4 uM after 48 hrs by MTT assay; assay type: functional
How it was run: (§1)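 Epithelial cancer lines came from ATCC and were seeded the day before in complete medium: PC-3, SkOV3 and A549 at 3,000/well; MiaPaCa-2 and BxPC-3 at 4,000; T-47D and MDA-MB-468 at 5,000. Medium was switched to 0.5% FBS just before exposure to 4 μM. Read-out was MTT (4 h, 37 °C), SDS/HCl solubilisation, A595 minus cell-free blank. Growth inhibition was taken versus DMSO (≤0.1% v/v) controls, ≥2 experiments in triplicate.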

MIA PaCa-2 = test: Antiproliferative activity against human MIAPaCa2 cells at 4 uM after 48 hrs by MTT assay; assay type: functional; how it was run: as §1
[1] = biological target: T1, Retinoic acid receptor beta (Homo sapiens) (UniProt P10826); test: Inhibition of transactivation activity of Gal4-LBD fused human RARbeta (169 to 448) transfected in atRA-stimulated african green monkey CV1 cells at 4 uM after 6 hrs by Dual-light chemiluminescent assay; assay type: cell-based; settings: CV-1
T1 sequence (whole entry): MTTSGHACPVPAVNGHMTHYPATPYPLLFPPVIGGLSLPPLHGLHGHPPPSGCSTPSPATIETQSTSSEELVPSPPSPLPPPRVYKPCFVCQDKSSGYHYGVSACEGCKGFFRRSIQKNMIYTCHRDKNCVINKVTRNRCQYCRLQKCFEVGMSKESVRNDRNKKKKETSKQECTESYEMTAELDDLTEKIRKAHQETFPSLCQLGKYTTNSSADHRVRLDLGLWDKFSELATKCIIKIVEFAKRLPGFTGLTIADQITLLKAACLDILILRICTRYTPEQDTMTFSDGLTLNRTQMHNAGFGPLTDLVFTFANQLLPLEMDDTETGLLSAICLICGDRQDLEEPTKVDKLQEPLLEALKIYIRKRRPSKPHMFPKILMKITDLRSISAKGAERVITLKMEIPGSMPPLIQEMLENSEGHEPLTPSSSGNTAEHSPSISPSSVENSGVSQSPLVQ
How it was run: (§2)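 Gal4 DBD (1–147) was fused to hRARα (156–462) or hRARβ (169–448) LBD. CV-1 cells (20,000/well) were co-transfected with 10 ng Gal4-LBD, 100 ng UAS-luciferase and 25 ng β-gal vector. After 16 h the medium was replaced with medium containing 5% charcoal-treated FBS. Cells got atRA plus test compound at 10-, 40- or 200-fold excess (0.2, 0.8, 4 μM) for 6 h. Luciferase and β-galactosidase were read by chemiluminescence.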

BXPC-3 = test: Antiproliferative activity against human BxPC3 cells at 4 uM after 48 hrs by MTT assay; assay type: functional; how it was run: as §1
[2] = biological target: T2, Retinoic acid receptor alpha (Homo sapiens) (UniProt P10276); test: Transactivation of Gal4-LBD fused human RARalpha (156 to 454) transfected in african green monkey CV1 cells assessed as luciferase activity at 2 uM after 6 hrs by Dual-light chemiluminescent assay; assay type: cell-based; settings: CV-1
T2 sequence (whole entry): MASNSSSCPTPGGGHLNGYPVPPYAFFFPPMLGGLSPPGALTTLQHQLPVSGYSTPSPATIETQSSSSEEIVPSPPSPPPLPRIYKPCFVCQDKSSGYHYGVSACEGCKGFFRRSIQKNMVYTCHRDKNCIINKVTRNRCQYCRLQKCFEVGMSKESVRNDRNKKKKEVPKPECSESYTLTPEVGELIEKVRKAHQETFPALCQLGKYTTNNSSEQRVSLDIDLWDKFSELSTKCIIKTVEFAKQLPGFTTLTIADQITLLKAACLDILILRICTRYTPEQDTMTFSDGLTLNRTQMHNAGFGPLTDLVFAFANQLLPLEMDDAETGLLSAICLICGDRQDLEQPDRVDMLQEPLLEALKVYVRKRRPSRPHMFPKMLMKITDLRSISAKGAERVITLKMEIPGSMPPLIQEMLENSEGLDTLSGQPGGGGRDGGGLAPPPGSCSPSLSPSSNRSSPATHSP

T47D = test: Antiproliferative activity against human T47D cells at 4 uM after 48 hrs by MTT assay; assay type: functional; how it was run: as §1
SK-OV-3 = test: Antiproliferative activity against human SKOV3 cells at 4 uM after 48 hrs by MTT assay; assay type: functional; how it was run: as §1
[3] = biological target: T1, Retinoic acid receptor beta (Homo sapiens); test: Transactivation of Gal4-LBD fused human RARbeta (169 to 448) transfected in african green monkey CV1 cells assessed as luciferase activity at 2 uM after 6 hrs by Dual-light chemiluminescent assay; assay type: cell-based; settings: CV-1
How it was run: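 Transfected CV-1 cells carried Gal4-LBD constructs: hRARα 156–462, hRARβ 169–448, hRARγ 178–454 or mRXRα 218–467. Transfection used 10 ng Gal4-LBD, 100 ng UAS-luciferase and 25 ng β-gal vector. After 16 h the medium was changed to 5% charcoal-treated FBS. Cells were stimulated with 2 μM analog for 6 h (RARα, RARβ, RXRα) or 20 h (RARγ). Reference agonists were 1 μM atRA (RARα) and 1 μM 9cRA (RXRα). Luciferase and β-galactosidase were read by chemiluminescence.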

[4] = biological target: T3, Retinoic acid receptor gamma (Homo sapiens) (UniProt P13631); test: Inhibition of transactivation activity of Gal4-LBD fused human RARgamma (178 to 454) transfected in atRA-stimulated african green monkey CV1 cells at 4 uM after 20 hrs by Dual-light chemiluminescent assay; settings: CV-1
T3 sequence (whole entry): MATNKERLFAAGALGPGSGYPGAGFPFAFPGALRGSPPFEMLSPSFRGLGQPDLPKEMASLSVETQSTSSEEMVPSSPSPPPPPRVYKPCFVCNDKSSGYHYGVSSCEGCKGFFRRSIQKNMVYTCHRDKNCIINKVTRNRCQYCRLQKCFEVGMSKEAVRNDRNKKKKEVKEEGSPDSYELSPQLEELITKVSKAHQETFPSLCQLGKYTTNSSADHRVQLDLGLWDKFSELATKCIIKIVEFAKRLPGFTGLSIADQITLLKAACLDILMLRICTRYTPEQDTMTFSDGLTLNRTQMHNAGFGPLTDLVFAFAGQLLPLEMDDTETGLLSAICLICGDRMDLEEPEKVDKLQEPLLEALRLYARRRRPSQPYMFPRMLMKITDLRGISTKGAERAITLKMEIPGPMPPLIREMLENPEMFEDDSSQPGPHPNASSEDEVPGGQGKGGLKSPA

Jurkat [5] = test: Antiproliferative activity against human Jurkat T cells at 2 uM after 48 hrs by MTT assay; assay type: functional, cell-based
How it was run: (§3)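 Jurkat T cells were resuspended at 10^5 cells/mL in RPMI with 0.5% FBS (10,000/well) and seeded immediately before dosing at 62.5 nM–2 μM for two days. Viability was read by MTT (4 h, 37 °C), formazan dissolved in 10% SDS/10 mM HCl, A595 with cell-free background subtracted. Values are relative to DMSO controls (≤0.1% v/v); at least two experiments in triplicate.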

Jurkat [6] = test: Antiproliferative activity against human Jurkat T cells at 62.5 nM after 48 hrs by MTT assay; assay type: functional, cell-based; how it was run: as §3
A549 = test: Antiproliferative activity against human A549 cells at 4 uM after 72 hrs by MTT assay; assay type: functional; how it was run: as §1
MDA-MB-468 = test: Antiproliferative activity against human MDA-MB-468 cells at 4 uM after 48 hrs by MTT assay; assay type: functional; how it was run: as §1
[7] = biological target: T2, Retinoic acid receptor alpha (Homo sapiens); test: Inhibition of transactivation activity of Gal4-LBD fused human RARalpha (156 to 454) transfected in atRA-stimulated african green monkey CV1 cells at 0.2 uM after 6 hrs by Dual-light chemiluminescent assay; assay type: cell-based; settings: CV-1, 0.2 uM; how it was run: as §2
[8] = biological target: T3, Retinoic acid receptor gamma (Homo sapiens); test: Inhibition of transactivation activity of Gal4-LBD fused human RARgamma (178 to 454) transfected in atRA-stimulated african green monkey CV1 cells after 20 hrs by Dual-light chemiluminescent assay; settings: CV-1
[9] = biological target: T1, Retinoic acid receptor beta (Homo sapiens); test: Inhibition of transactivation activity of Gal4-LBD fused human RARbeta (169 to 448) transfected in atRA-stimulated african green monkey CV1 cells after 6 hrs by Dual-light chemiluminescent assay; assay type: cell-based; settings: CV-1; how it was run: as §2
[10] = biological target: T2, Retinoic acid receptor alpha (Homo sapiens); test: Displacement of [3H]9cRA from RARalpha
Jurkat [11] = test: Induction of apoptosis in human Jurkat T cells assessed as induction of DEVDase activity at 1 uM after 4 hrs by fluorescence assay; assay type: functional, cell-based
How it was run: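 Jurkat cells (40,000/well, 10^6 cells/mL, RPMI with 0.5% FBS) were treated for 4 h; controls got 0.1% DMSO. Lysis was in CE buffer (PIPES pH 7, NP-40, cytochalasin B, protease inhibitors) for 30 min at 4 °C. Lysates were mixed with 2x caspase buffer (HEPES pH 7.4, CHAPS, sucrose) holding 100 μM Ac-DEVD-AFC and incubated at 37 °C for 30 min. AFC was read every 2 min, ex 390/em 510 nm.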

[12] = biological target: T3, Retinoic acid receptor gamma (Homo sapiens); test: Displacement of [3H]9cRA from RARgamma
[13] = biological target: T4, Retinoic acid receptor RXR-alpha (Homo sapiens) (UniProt P19793); test: Displacement of [3H]9cRA from RXRalpha
T4 sequence (whole entry): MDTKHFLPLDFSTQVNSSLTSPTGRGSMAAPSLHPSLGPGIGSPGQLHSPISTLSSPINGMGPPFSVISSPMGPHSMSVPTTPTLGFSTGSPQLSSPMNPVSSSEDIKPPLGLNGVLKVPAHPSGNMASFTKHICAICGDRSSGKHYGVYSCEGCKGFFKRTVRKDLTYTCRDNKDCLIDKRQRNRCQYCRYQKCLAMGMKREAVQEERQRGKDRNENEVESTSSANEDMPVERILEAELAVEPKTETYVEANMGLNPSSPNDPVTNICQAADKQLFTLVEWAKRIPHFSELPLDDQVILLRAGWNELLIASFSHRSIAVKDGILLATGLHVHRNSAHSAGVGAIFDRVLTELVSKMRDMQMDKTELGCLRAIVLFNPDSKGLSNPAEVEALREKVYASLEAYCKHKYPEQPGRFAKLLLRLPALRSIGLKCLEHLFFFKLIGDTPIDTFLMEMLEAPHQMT

[14] = biological target: T1, Retinoic acid receptor beta (Homo sapiens); test: Displacement of [3H]9cRA from RARbeta
[15] = biological target: T5, Retinoic acid receptor RXR-alpha (Mus musculus) (UniProt P28700); test: Inhibition of Gal4-LBD fused mouse RXRalpha transactivation in african green monkey CV1 cells at 1 uM after 6 hrs by Dual-light chemiluminescent assay; assay type: cell-based; settings: CV-1
T5 sequence (whole entry): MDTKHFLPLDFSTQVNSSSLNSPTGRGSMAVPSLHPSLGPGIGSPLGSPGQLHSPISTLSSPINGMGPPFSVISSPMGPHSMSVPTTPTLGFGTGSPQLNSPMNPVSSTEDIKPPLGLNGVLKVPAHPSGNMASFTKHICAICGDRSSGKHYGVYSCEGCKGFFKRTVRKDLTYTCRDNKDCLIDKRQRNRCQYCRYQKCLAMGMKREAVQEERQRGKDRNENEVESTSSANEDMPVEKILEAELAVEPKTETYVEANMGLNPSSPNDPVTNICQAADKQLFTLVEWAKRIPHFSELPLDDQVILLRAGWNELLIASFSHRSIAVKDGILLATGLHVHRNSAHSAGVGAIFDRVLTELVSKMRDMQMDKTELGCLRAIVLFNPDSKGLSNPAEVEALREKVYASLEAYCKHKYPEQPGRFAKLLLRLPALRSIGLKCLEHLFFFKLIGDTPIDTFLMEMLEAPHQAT
How it was run: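 CV-1 cells (20,000/well) co-transfected with 10 ng Gal4 DBD (residues 1–147)–mRXRα LBD (residues 218–467) vector, 100 ng UAS-luciferase reporter and 25 ng β-galactosidase vector (pCH110). After 16 h, switched to medium with 5% charcoal-treated FBS and treated for 6 h. Cells washed, lysed, and luciferase and β-galactosidase activities read by chemiluminescence.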

Cc1cc(O)c(C23CC4CC(CC(C4)C2)C3)cc1-c1ccc(CC(=O)O)cc1Cl
inhibition at 4 µM (PC-3; PC-3, 48 h): 66.7%
inhibition at 4 µM (MIA PaCa-2; MIA PaCa-2, 48 h): 26.8%
Activity [1]: inactive
inhibition at 4 µM (BXPC-3; BXPC-3, 48 h): 49.2%
Activity [2]: inactive
inhibition at 4 µM (T47D): 29.1%
inhibition at 4 µM (SK-OV-3; SK-OV-3, 48 h): 30.3%
Activity [3]: inactive
Activity [4]: inactive
Activity (Jurkat [5]): Active
Activity (Jurkat [6]): inactive
inhibition at 4 µM (A549; A549, 72 h): 15.9%
inhibition at 4 µM (MDA-MB-468; MDA-MB-468, 48 h): 11.1%
inhibition [7]: inactive

CC1(C)CC=C(C#Cc2ccccc2)c2cc(/C=C/c3ccc(C(=O)O)cc3)ccc21
Activity [8]: Active
Activity [9]: Active

O=C(O)/C=C/c1ccc(-c2ccc(O)c(C34CC5CC(CC(C5)C3)C4)c2)c(Cl)c1
Activity (PC-3): Active
Activity (MIA PaCa-2): Active
Activity [10]: 31%
Activity (BXPC-3): Active
Activity (T47D): Active
Activity (Jurkat [11]): Active
Activity (SK-OV-3): Active
Activity (A549): Active
Activity [12]: 83%
Activity (MDA-MB-468): Active
Activity [13]: 16%
Activity [14]: 17%

CCCCCOc1cc2c(cc1-c1cc(/C=C/C(=O)O)ccc1O)C(C)(C)CCC2(C)C
Activity [15]: Active
